Experimental data published in ChEMBL document CHEMBL4152207, “Discovery of potent and selective BRD4 inhibitors capable of blocking TLR3-induced acute airway inflammation” (Eur J Med Chem, 2018).
Activity calls are given as the source filed them. The calls are words filed in the database; no cut-off is given here.

How the values were obtained:
[1] = target: T1, Bromodomain-containing protein 4 (Homo sapiens, UniProt O60885); experiment: Inhibition of BRD4 in human SAE cells assessed as reduction in TLR3 agonist poly(I:C) -induced ISG54 RNA expression preincubated for 24 hrs followed by poly(I:C) addition and measured after 4 hrs by SYBR green dye-based qRT-PCR analysis; assay type: cell-based
[2] = target: T1, Bromodomain-containing protein 4; experiment: Inhibition of BRD4 in human SAE cells assessed as reduction in TLR3 agonist poly(I:C) -induced IL-8 RNA expression preincubated for 24 hrs followed by poly(I:C) addition and measured after 4 hrs by SYBR green dye-based qRT-PCR analysis; assay type: cell-based
[3] = target: T1, Bromodomain-containing protein 4; experiment: Inhibition of BRD4 in human SAE cells assessed as reduction in TLR3 agonist poly(I:C) -induced grobeta RNA expression preincubated for 24 hrs followed by poly(I:C) addition and measured after 4 hrs by SYBR green dye-based qRT-PCR analysis; assay type: cell-based
[4] = target: T1, Bromodomain-containing protein 4; experiment: Inhibition of BRD4 in human SAE cells assessed as reduction in TLR3 agonist poly(I:C) -induced ISG56 RNA expression preincubated for 24 hrs followed by poly(I:C) addition and measured after 4 hrs by SYBR green dye-based qRT-PCR analysis; assay type: cell-based
Mus musculus [5] = experiment: (§1) Anti-inflammatory activity in poly(I:C)-induced airway inflammation C57BL/6 mouse model assessed as reduction in neutrophils recruitment into bronchoalveolar lavage fluid at 10 mg/kg, ip administered 1 day prior to poly(I:C) stimulation and redosed on day 2 followed by poly(I:C) stimulation by trypan blue staining-based hemocytometric analysis; assay type: functional, organism-based
Mus musculus [6] = experiment: Anti-inflammatory activity in poly(I:C)-induced airway inflammation C57BL/6 mouse model assessed as reduction in mISG54 expression in lung at 10 mg/kg, ip administered 1 day prior to poly(I:C) stimulation and redosed on day 2 followed by poly(I:C) stimulation; assay type: functional, organism-based
Outline: (§2)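 Male C57BL/6J mice, 12 weeks old, were given 10 mg/kg i.p. one day before stimulation. The next day they got a second dose, immediately followed by intranasal poly(I:C) (300 μg in 50 μL PBS) or PBS alone. Compound was taken up in DMSO and diluted in 10% hydroxypropyl β-cyclodextrin in PBS. Mice were euthanized one day later and lung tissue was collected for cytokine expression.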

CREB-binding protein = CREB-binding protein (Homo sapiens, UniProt Q92793); experiment: Inhibition of CBP (unknown origin) after 1 hr by TR-FRET assay
Outline: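 Isolated bromodomain in a kit TR-FRET assay. Inhibitor series 0.01 nM to 100 μM, incubated 1 h at room temperature. Excitation 340 nm, emission read at 620 and 670 nm with 100 μs delay and 500 μs window. IC50 from the sigmoidal plot of the 670/620 ratio against concentration. Mean of at least two runs.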

Mus musculus [7] = experiment: Anti-inflammatory activity in poly(I:C)-induced airway inflammation C57BL/6 mouse model assessed as reduction in mCIG5 expression in lung at 10 mg/kg, ip administered 1 day prior to poly(I:C) stimulation and redosed on day 2 followed by poly(I:C) stimulation; assay type: functional, organism-based; outline: as §2
Mus musculus [8] = experiment: Anti-inflammatory activity in poly(I:C)-induced airway inflammation C57BL/6 mouse model assessed as reduction in mKC expression in lung at 10 mg/kg, ip administered 1 day prior to poly(I:C) stimulation and redosed on day 2 followed by poly(I:C) stimulation; assay type: functional, organism-based; outline: as §2
Mus musculus [9] = experiment: Anti-inflammatory activity in poly(I:C)-induced airway inflammation C57BL/6 mouse model assessed as reduction in mIL6 expression in lung at 10 mg/kg, ip administered 1 day prior to poly(I:C) stimulation and redosed on day 2 followed by poly(I:C) stimulation; assay type: functional, organism-based; outline: as §2
[10] = Cmax in rat at 20 mg/kg, po; assay type: ADME, organism-based; set-up: dose 20 mg/kg, route oral; details: in vivo
Mus musculus [11] = experiment: as §1, with “total cells in” for “neutrophils recruitment into”; assay type: functional, organism-based
[12] = AUC (0 to t) in rat at 10 mg/kg, iv; assay type: ADME, organism-based; details: in vivo
[13] = Volume of distribution at steady state in rat at 10 mg/kg, iv; assay type: ADME, organism-based; details: in vivo, read-out: Vdss
[14] = Half life in rat at 10 mg/kg, iv; assay type: ADME, organism-based; details: in vivo
[15] = AUC (0 to t) in rat at 20 mg/kg, po; assay type: ADME, organism-based; details: in vivo
[16] = Total clearance in rat at 10 mg/kg, iv; assay type: ADME, organism-based; details: in vivo

Chain of CREB-binding protein (Q92793 whole entry): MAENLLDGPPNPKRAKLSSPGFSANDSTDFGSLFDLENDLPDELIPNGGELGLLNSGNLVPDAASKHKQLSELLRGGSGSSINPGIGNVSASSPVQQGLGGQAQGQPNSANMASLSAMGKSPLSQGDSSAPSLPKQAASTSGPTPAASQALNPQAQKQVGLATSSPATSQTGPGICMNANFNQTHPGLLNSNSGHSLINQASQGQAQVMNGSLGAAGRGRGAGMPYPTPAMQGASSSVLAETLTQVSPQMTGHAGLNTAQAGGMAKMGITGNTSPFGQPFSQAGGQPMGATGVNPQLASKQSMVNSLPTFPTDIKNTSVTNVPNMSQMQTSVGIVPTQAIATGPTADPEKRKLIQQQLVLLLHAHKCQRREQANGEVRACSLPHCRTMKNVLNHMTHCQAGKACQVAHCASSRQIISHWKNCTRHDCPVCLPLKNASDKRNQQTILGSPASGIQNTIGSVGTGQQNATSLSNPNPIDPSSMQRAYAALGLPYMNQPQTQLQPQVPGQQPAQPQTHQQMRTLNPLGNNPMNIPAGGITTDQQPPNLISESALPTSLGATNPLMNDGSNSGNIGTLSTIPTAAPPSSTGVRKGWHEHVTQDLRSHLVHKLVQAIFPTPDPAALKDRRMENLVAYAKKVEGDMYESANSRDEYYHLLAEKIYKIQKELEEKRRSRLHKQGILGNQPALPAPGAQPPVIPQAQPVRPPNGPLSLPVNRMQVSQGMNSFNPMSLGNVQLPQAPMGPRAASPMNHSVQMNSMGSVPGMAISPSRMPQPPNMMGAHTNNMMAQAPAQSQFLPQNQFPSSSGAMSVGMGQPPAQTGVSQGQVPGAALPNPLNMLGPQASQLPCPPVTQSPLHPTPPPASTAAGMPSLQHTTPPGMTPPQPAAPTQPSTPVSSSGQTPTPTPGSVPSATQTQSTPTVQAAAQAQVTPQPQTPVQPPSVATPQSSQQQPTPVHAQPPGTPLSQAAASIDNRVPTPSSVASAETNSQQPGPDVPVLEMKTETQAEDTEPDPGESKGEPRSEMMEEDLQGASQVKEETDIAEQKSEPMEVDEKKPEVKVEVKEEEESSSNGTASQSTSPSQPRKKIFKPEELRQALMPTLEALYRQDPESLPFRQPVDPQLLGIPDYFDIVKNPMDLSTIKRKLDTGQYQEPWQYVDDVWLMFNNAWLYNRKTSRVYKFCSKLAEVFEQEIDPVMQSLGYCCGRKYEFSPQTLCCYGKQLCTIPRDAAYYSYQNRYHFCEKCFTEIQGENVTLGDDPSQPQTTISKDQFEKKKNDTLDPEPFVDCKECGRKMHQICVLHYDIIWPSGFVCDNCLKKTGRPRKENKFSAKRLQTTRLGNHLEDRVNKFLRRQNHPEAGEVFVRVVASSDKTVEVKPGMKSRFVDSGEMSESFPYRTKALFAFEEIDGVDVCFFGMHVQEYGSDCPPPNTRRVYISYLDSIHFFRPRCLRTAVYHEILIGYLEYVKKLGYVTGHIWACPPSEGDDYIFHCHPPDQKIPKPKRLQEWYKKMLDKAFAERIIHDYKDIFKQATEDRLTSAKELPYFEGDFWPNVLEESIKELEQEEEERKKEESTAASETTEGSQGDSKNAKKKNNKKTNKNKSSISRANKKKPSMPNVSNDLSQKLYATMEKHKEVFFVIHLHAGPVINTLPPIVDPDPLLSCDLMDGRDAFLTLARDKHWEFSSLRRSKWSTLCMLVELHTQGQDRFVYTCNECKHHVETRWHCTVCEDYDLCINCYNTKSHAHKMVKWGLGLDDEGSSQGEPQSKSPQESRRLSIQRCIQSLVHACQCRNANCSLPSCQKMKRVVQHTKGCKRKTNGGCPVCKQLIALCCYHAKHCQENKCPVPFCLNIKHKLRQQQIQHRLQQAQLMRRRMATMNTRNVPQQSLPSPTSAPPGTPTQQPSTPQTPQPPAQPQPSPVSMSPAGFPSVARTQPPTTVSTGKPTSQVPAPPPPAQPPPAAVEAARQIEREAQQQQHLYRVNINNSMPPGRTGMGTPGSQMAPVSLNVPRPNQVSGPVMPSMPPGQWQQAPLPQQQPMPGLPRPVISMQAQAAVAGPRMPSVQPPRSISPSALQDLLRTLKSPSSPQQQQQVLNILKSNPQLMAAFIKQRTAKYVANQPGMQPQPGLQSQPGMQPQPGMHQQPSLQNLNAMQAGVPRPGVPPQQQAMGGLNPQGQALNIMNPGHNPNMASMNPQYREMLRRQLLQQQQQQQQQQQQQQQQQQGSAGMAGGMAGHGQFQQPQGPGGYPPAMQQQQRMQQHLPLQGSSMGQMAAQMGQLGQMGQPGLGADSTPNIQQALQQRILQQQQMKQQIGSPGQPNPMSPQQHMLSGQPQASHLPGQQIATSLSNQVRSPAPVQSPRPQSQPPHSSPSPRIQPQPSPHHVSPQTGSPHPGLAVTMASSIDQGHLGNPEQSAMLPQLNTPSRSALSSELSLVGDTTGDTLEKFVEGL

SMILES | IC50 [1] [µM] | IC50 [2] [µM] | IC50 [3] [µM] | IC50 [4] [µM] | Activity (Mus musculus [5]) | Activity (Mus musculus [6]) | IC50 (CREB-binding protein) [µM] | Activity (Mus musculus [7]) | Activity (Mus musculus [8]) | Activity (Mus musculus [9]) | Cmax [10] [ng/mL] | Activity (Mus musculus [11]) | AUC(0-t) [12] [ng·h/mL] | Vd [13] [L/kg] | half-life [14] [h] | AUC(0-t) [15] [ng·h/mL] | clearance [16] [mL/min/kg]
CC(C)(C)c1cc(-c2nnc(-c3cc(F)cc(Cl)c3)o2)no1 | 7.9 | 4.3 | 3.9 | 7.7 | – | – | – | – | – | – | – | – | – | – | – | – | –
COc1cc(OC)c2c(=O)[nH]c(-c3cc(C)c(OCCO)c(C)c3)nc2c1 [APABETALONE] | – | – | – | – | inactive | inactive | > 10 | inactive | inactive | inactive | – | – | – | – | – | – | –
Cc1sc2c(c1C)C(c1ccc(Cl)cc1)=N[C@@H](CC(=O)OC(C)(C)C)c1nnc(C)n1-2 | – | – | – | – | inactive | inactive | 9.6 | inactive | inactive | inactive | – | – | – | – | – | – | –
Cc1cc(/N=N/c2ccc3c(c2)CCC(=O)N3)c(N)cc1O | 0.49 | 0.53 | 0.58 | 0.51 | Active | Active | > 10 | Active | Active | Active | 80 | Active | 14700 | 0.864 | 1.2 | 450 | 11.5
